In ChEMBL document CHEMBL1146752, “Oxamyl dipeptide caspase inhibitors developed for the treatment of stroke” (Bioorg Med Chem Lett, 2004):

What was measured:
Caspase-9 = biological target: T1, Caspase-9 (Homo sapiens, UniProt P55211); assay: Binding affinity towards human Caspase-9
T1 sequence (P55211 whole entry): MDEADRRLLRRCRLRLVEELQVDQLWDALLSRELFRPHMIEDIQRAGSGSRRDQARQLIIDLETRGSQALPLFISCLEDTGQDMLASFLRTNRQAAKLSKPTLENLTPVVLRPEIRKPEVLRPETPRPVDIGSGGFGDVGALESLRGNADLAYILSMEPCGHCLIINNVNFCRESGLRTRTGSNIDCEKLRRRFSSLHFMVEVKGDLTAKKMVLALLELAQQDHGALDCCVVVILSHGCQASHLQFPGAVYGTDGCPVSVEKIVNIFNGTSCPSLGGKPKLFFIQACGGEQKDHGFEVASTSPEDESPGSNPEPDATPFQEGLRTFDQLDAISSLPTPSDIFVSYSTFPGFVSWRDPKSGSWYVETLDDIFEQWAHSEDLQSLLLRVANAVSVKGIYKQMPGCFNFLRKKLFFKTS

Homo sapiens [1] = species on record: Homo sapiens; assay: Inhibitory activity against human monocyte at the concentration of 10 uM; assay type: functional
Summary of the method: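 Human monocyte caspase-1-dependent cellular assay. Compound tested at a single 10 µM concentration. Read-out is percent inhibition.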

Homo sapiens [2] = species on record: Homo sapiens; assay: Inhibitory activity against human monocyte; assay type: functional
Summary of the method: (§1)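 Human cells (monocytes; THP-1 line) in a caspase-1-dependent cellular assay run for 24 h at 37 °C. Read-out is IC50 (µM).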

Jurkat = assay: Inhibitory activity evaluated against human jurkat cell line in cellular assay; assay type: functional, cell-based
Summary of the method: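 Human Jurkat cells, in an assay where caspase-8 is relevant but other caspases also contribute. Run for 24 h at 37 °C. Read-out is IC50 (µM).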

Rattus norvegicus = species on record: Rattus norvegicus; assay: Inhibitory activity evaluated against rat Con A embryonic cortical neurons in cellular assay; assay type: functional
SKW 6.4 = assay: Inhibitory activity was evaluated against human SKW 6.4 cell line in cellular assay; assay type: functional, cell-based
Summary of the method: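 Cellular assay (Con A; SKW 6.4 cells) run for 24 h at 37 °C. Read-out is IC50 (µM).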

THP-1 = assay: Inhibitory activity evaluated against human THP-1 cell line in cellular assay; assay type: functional, cell-based; summary of the method: as §1

| IC50 (Caspase-9) [µM] | IC50 (Homo sapiens [2]) [µM] | IC50 (Jurkat) [µM] | IC50 (SKW 6.4) [µM] | IC50 (THP-1) [µM] | Structure (SMILES) | inhibition at 10 µM (Homo sapiens [1]) [%] | IC50 (Rattus norvegicus) [µM] |
| --- | --- | --- | --- | --- | --- | --- | --- |
| – | – | 0.43 | 0.94 | 0.07 | CC(C)[C@H](NC(=O)C(=O)Nc1ccccc1)C(=O)N[C@@H](CC(=O)O)C(=O)COc1c(F)c(F)cc(F)c1F | – | 1.5 |
| – | – | 0.01 | 1.96 | 0.22 | CC(C)[C@H](NC(=O)C(=O)Nc1cccc2cc3ccccc3cc12)C(=O)N[C@@H](CC(=O)O)C(=O)COc1c(F)c(F)cc(F)c1F | – | 0.85 |
| – | – | 0.009 | 1.56 | 0.18 | CC(C)[C@H](NC(=O)C(=O)Nc1ccccc1Cc1ccccc1)C(=O)N[C@@H](CC(=O)O)C(=O)COc1c(F)c(F)cc(F)c1F | – | 2 |
| – | – | 0.39 | 14 | 0.47 | CC(C)[C@H](NC(=O)C(=O)Nc1c(F)c(F)c(F)c(F)c1F)C(=O)N[C@@H](CC(=O)O)C(=O)COc1c(F)c(F)cc(F)c1F | – | 2.9 |
| – | – | 0.0007 | 0.38 | 0.7 | CC(C)[C@H](NC(=O)C(=O)Nc1ccc2ccccc2c1)C(=O)N[C@@H](CC(=O)O)C(=O)COc1c(F)c(F)cc(F)c1F | – | 3.28 |
| – | – | 2.35 | 9.9 | 6.58 | CC(C)[C@H](NC(=O)C(=O)NNc1ccccc1)C(=O)N[C@@H](CC(=O)O)C(=O)COc1c(F)c(F)cc(F)c1F | – | 20 |
| – | – | 0.15 | 0.75 | 0.66 | CC(C)[C@H](NC(=O)C(=O)Nc1ccc2cc3ccccc3cc2c1)C(=O)N[C@@H](CC(=O)O)C(=O)COc1c(F)c(F)cc(F)c1F | – | 0.55 |
| 2.72 | – | – | – | – | CC(C)C[C@H](NC(=O)COc1cccc2ccccc12)C(=O)N[C@H](C=O)CC(=O)O | 17 | – |

Further lines, the compound ahead of its results:

| Structure (SMILES) | IC50 (Caspase-9) [µM] | IC50 (Homo sapiens [2]) [µM] | IC50 (Jurkat) [µM] | IC50 (SKW 6.4) [µM] | IC50 (THP-1) [µM] | inhibition at 10 µM (Homo sapiens [1]) [%] | IC50 (Rattus norvegicus) [µM] |
| --- | --- | --- | --- | --- | --- | --- | --- |
| CC(C)C[C@H](NC(=O)C(=O)Nc1cccc2ccccc12)C(=O)N[C@H](C=O)CC(=O)O | 0.23 | 3.08 | – | – | – | 79 | – |
| CC(C)[C@H](NC(=O)C(=O)NCCc1ccccc1)C(=O)N[C@@H](CC(=O)O)C(=O)COc1c(F)c(F)cc(F)c1F | – | – | 4.7 | 0.61 | 0.08 | – | 3.5 |
| CC(C)[C@H](NC(=O)C(=O)Nc1c(Cl)c(Cl)cc(Cl)c1Cl)C(=O)N[C@@H](CC(=O)O)C(=O)COc1c(F)c(F)cc(F)c1F | – | – | 0.22 | 0.41 | 1.05 | – | 0.66 |
| CC(C)[C@H](NC(=O)C(=O)Nc1ccc(Cl)c2ccccc12)C(=O)N[C@@H](CC(=O)O)C(=O)COc1c(F)c(F)cc(F)c1F | – | – | 0.03 | 2.45 | 0.61 | – | 0.75 |
| CC(C)[C@H](NC(=O)C(=O)Nc1cnccn1)C(=O)N[C@@H](CC(=O)O)C(=O)COc1c(F)c(F)cc(F)c1F | – | – | 0.17 | 19.1 | 1.44 | – | 5.9 |
| CC(C)[C@H](NC(=O)C(=O)Nc1ccc(I)cc1F)C(=O)N[C@@H](CC(=O)O)C(=O)COc1c(F)c(F)cc(F)c1F | – | – | 0.01 | 0.15 | 0.41 | – | 0.7 |
| CC(C)[C@H](NC(=O)C(=O)Nc1ccccc1F)C(=O)N[C@@H](CC(=O)O)C(=O)COc1c(F)c(F)cc(F)c1F | – | – | 0.097 | 0.5 | 0.68 | – | 0.97 |
| CC(C)[C@H](NC(=O)C(=O)Nc1cc(C(C)(C)C)ccc1C(C)(C)C)C(=O)N[C@@H](CC(=O)O)C(=O)COc1c(F)c(F)cc(F)c1F | – | – | 0.017 | 1.87 | 2.64 | – | 2 |
| CC(C)C[C@H](NC(=O)CNc1cccc2ccccc12)C(=O)N[C@H](C=O)CC(=O)O | 0.16 | – | – | – | – | 18 | – |
| COc1ccccc1NC(=O)C(=O)N[C@H](C(=O)N[C@@H](CC(=O)O)C(=O)COc1c(F)c(F)cc(F)c1F)C(C)C | – | – | 0.31 | 1.2 | 0.4 | – | 2.5 |
| CC(C)[C@H](NC(=O)C(=O)Nc1ccccc1Cl)C(=O)N[C@@H](CC(=O)O)C(=O)COc1c(F)c(F)cc(F)c1F | – | – | 0.016 | 0.11 | 0.16 | – | 0.3 |
| CC(C)[C@H](NC(=O)C(=O)Nc1ccccc1Oc1ccccc1)C(=O)N[C@@H](CC(=O)O)C(=O)COc1c(F)c(F)cc(F)c1F | – | – | 0.66 | 1.78 | 1.77 | – | 2.5 |
| CC(C)[C@H](NC(=O)C(=O)Nc1ccc(F)cc1)C(=O)N[C@@H](CC(=O)O)C(=O)COc1c(F)c(F)cc(F)c1F | – | – | 0.019 | 0.92 | 1.21 | – | 2 |
